Reference: ChEMBL document CHEMBL1124497, “Thromboxane A2 synthetase inhibitors. 2. Syntheses and activities of tetrahydronaphthalene and indan derivatives” (J Med Chem, 1989)

Legend:
Type in all cases: functional
Rattus norvegicus [1] = test: Inhibition of thromboxane B2 production in whole blood of rats, 6 hr after a peroral dose of 1.0 mg/kg; details: route oral
In short: (§1)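 Rats were dosed orally at 1 mg/kg with compound suspended in water; controls received vehicle. Whole blood was drawn from the external jugular vein under anesthesia at 1, 3 and 6 h, held on ice 15 min, then clotted at 37 °C for 1 h. Serum was separated at 1000g for 10 min. TXB₂, 6-keto-PGF₁α (the PGI₂ metabolite) and PGE₂ were measured by radioimmunoassay. Prostanoid enhancement is expressed as x-fold at 1 h.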

Rattus norvegicus [2] = organism: Rattus norvegicus; test: In vitro inhibition of thromboxane A2 production in rat platelet-rich plasma.
In short: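 Citrated rat platelet-rich plasma (4 × 10⁷ platelets) was preincubated with compound for 1 min at room temperature with gentle shaking. Sodium arachidonate (final 0.5 mmol) started the reaction, which ran 5 min at room temperature with vigorous shaking. Indomethacin (final 0.1 mmol) stopped it. After centrifugation (1000g, 5 min), supernatant TXB₂ was measured by radioimmunoassay. IC₅₀ is the concentration giving 50% inhibition of TXB₂ production.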

Rattus norvegicus [3] = test: Enhancement of prostaglandin E2 levels in serum of incubated whole blood at 1 hr after an oral dose of 1 mg/kg; in short: as §1
Rattus norvegicus [4] = test: Inhibition of thromboxane B2 production in whole blood of rats 1 hr following 1 mg/kg p.o.; details: route oral; in short: as §1
Rattus norvegicus [5] = test: Inhibition of thromboxane B2 production in whole blood of rat 15 min after intravenous injection of compound at 0.1 mg/kg; details: 0.25 h
In short: (§2)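 The compound was given intravenously to rats in physiological saline; controls received vehicle. Whole blood was drawn from the external jugular vein under anesthesia at 15, 45 and 75 min. Samples were kept on ice 15 min, clotted at 37 °C for 1 h and centrifuged (1000g, 10 min). Serum TXB₂ was measured by radioimmunoassay and expressed as % inhibition.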

Rattus norvegicus [6] = test: Inhibition of thromboxane B2 production in whole blood of rats, 3h after a peroral dose of 1.0 mg/kg; details: route oral; in short: as §1
Rattus norvegicus [7] = test: Increase in serum prostaglandin I2 levels in incubated whole blood from rats, 1 hr following 1 mg/kg p.o.; details: route oral; in short: as §1
Rattus norvegicus [8] = test: Inhibition of thromboxane B2 production in whole blood of rat 45 min after intravenous injection of compound at 0.1 mg/kg; details: 0.75 h; in short: as §2
Rattus norvegicus [9] = test: Inhibition of thromboxane B2 production in whole blood of rat 75 min after intravenous injection of compound at 0.1 mg/kg; details: 1.25 h; in short: as §2
Rattus norvegicus [10] = test: Inhibition of thromboxane B2 production in whole blood of rats, 1 hr after a peroral dose of 0.1 mg/kg; details: route oral
Rattus norvegicus [11] = test: Inhibition of thromboxane B2 production in whole blood of rats, 4 hr after a peroral dose of 0.1 mg/kg; details: route oral
Rattus norvegicus [12] = test: Inhibition of thromboxane A2 production in whole blood of rats, 4 hr after a peroral dose of 0.1 mg/kg; details: route oral
Rattus norvegicus [13] = test: Inhibition of thromboxane A2 production in whole blood of rats, 4 hr after a peroral dose of 1.0 mg/kg; details: route oral

Molecule O=C(O)c1ccc(OCCn2ccnc2)cc1 [DAZOXIBEN] has an inhibition in vivo at 1 mg/kg (Rattus norvegicus [1]) of 8%, an IC50 (Rattus norvegicus [2]) of 11 µM and a x fold (Rattus norvegicus [3]) of 3.91. The inhibition in vivo at 1 mg/kg (Rattus norvegicus [4]) was 50%, the inhibition in vivo at 0.1 mg/kg (Rattus norvegicus [5]) was 25% and the inhibition in vivo at 1 mg/kg (Rattus norvegicus [6]) was 21%. For the same molecule, the x fold (Rattus norvegicus [7]) was 1.9 and the inhibition in vivo at 0.1 mg/kg (Rattus norvegicus [8]) was 6%.

O=C(O)c1ccc2c(c1)CCCC2CCn1ccnc1 (stereo unspecified) showed an inhibition in vivo at 1 mg/kg (Rattus norvegicus [1]) of 28%, an IC50 (Rattus norvegicus [2]) of 14 µM and a x fold (Rattus norvegicus [3]) of 10.05. For the same molecule, the inhibition in vivo at 1 mg/kg (Rattus norvegicus [4]) was 93%, the inhibition in vivo at 0.1 mg/kg (Rattus norvegicus [5]) was 84% and the inhibition in vivo at 1 mg/kg (Rattus norvegicus [6]) was 59%. The x fold (Rattus norvegicus [7]) was 3.38, the inhibition in vivo at 0.1 mg/kg (Rattus norvegicus [9]) was 46% and the inhibition in vivo at 0.1 mg/kg (Rattus norvegicus [8]) was 53%.

With O=C(O)c1ccc(OCCc2cncs2)cc1 the inhibition in vivo at 1 mg/kg (Rattus norvegicus [1]) was 54%, the IC50 (Rattus norvegicus [2]) was 3.8 µM and the inhibition in vivo at 1 mg/kg (Rattus norvegicus [4]) was 88%. The inhibition in vivo at 1 mg/kg (Rattus norvegicus [6]) was 83% and the x fold (Rattus norvegicus [7]) was 3.14.

In the case of O=C(O)/C=C/c1ccc(Cn2ccnc2)cc1 [OZAGREL], the inhibition in vivo at 1 mg/kg (Rattus norvegicus [1]) is reported as 11%, the IC50 (Rattus norvegicus [2]) is reported as 4.5 µM and the x fold (Rattus norvegicus [3]) is reported as 4.8. For the same molecule, the inhibition in vivo at 1 mg/kg (Rattus norvegicus [4]) was 91%, the inhibition in vivo at 0.1 mg/kg (Rattus norvegicus [5]) was 89% and the inhibition in vivo at 1 mg/kg (Rattus norvegicus [6]) was 42%. The x fold (Rattus norvegicus [7]) was 2.5, the inhibition in vivo at 0.1 mg/kg (Rattus norvegicus [9]) was 46% and the inhibition in vivo at 0.1 mg/kg (Rattus norvegicus [8]) was 72%.

Cl.O=C(O)C1Cc2ccc(Cn3ccnc3)cc2C1 (stereo unspecified) gave an inhibition in vivo at 1 mg/kg (Rattus norvegicus [1]) of 61%, an IC50 (Rattus norvegicus [2]) of 7.2 µM and a x fold (Rattus norvegicus [3]) of 7.27. The inhibition in vivo at 1 mg/kg (Rattus norvegicus [4]) was 87%, the inhibition in vivo at 0.1 mg/kg (Rattus norvegicus [5]) was 58% and the inhibition in vivo at 1 mg/kg (Rattus norvegicus [6]) was 75%. The x fold (Rattus norvegicus [7]) was 3.14, the inhibition in vivo at 0.1 mg/kg (Rattus norvegicus [9]) was 32% and the inhibition in vivo at 0.1 mg/kg (Rattus norvegicus [8]) was 46%.

O=C([O-])C1CCc2cc(Cc3cncs3)ccc2C1.[Na+] (stereo unspecified) gave an IC50 (Rattus norvegicus [2]) of 1.9 µM, a x fold (Rattus norvegicus [3]) of 5.91 and an inhibition in vivo at 1 mg/kg (Rattus norvegicus [4]) of 69%. The x fold (Rattus norvegicus [7]) was 2.65.

C/C(=C\c1ccc(Cc2cccnc2)cc1)C(=O)O was tested, and the inhibition in vivo at 1 mg/kg (Rattus norvegicus [1]) was 44%, the IC50 (Rattus norvegicus [2]) was 0.15 µM and the x fold (Rattus norvegicus [3]) was 3.87. For the same molecule, the inhibition in vivo at 1 mg/kg (Rattus norvegicus [4]) was 71%, the inhibition in vivo at 1 mg/kg (Rattus norvegicus [6]) was 64% and the x fold (Rattus norvegicus [7]) was 2.55.

In the case of C/C(=C\c1ccc(Cc2cncs2)cc1)C(=O)O, the IC50 (Rattus norvegicus [2]) is reported as 0.22 µM and the inhibition in vivo at 1 mg/kg (Rattus norvegicus [4]) is reported as 44%.

Cc1c(Cn2ccnc2)c2ccccc2n1CCC(=O)O [DAZMEGREL] was tested, and the inhibition in vivo at 1 mg/kg (Rattus norvegicus [1]) was 40%, the IC50 (Rattus norvegicus [2]) was 12 µM and the x fold (Rattus norvegicus [3]) was 5.36. It also gave an inhibition in vivo at 1 mg/kg (Rattus norvegicus [4]) of 92%, an inhibition in vivo at 0.1 mg/kg (Rattus norvegicus [5]) of 11% and an inhibition in vivo at 1 mg/kg (Rattus norvegicus [6]) of 71%. It also gave a x fold (Rattus norvegicus [7]) of 2.26, an inhibition in vivo at 0.1 mg/kg (Rattus norvegicus [9]) of 29% and an inhibition in vivo at 0.1 mg/kg (Rattus norvegicus [8]) of 46%.

In the case of O=C([O-])c1cccc2c1CCCC2CCc1cncs1.[Na+] (stereo unspecified), the inhibition in vivo at 1 mg/kg (Rattus norvegicus [1]) is reported as 86%, the IC50 (Rattus norvegicus [2]) is reported as 0.37 µM and the x fold (Rattus norvegicus [3]) is reported as 5.63. The inhibition in vivo at 1 mg/kg (Rattus norvegicus [4]) was 97%, the inhibition in vivo at 0.1 mg/kg (Rattus norvegicus [5]) was 88% and the inhibition in vivo at 1 mg/kg (Rattus norvegicus [6]) was 93%. For the same molecule, the x fold (Rattus norvegicus [7]) was 2.68, the inhibition in vivo at 0.1 mg/kg (Rattus norvegicus [9]) was 67% and the inhibition in vivo at 0.1 mg/kg (Rattus norvegicus [8]) was 79%.

For Cl.O=C(O)c1ccc2c(c1)CC(Cn1ccnc1)CC2 (stereo unspecified), the IC50 (Rattus norvegicus [2]) was 5.6 µM, the x fold (Rattus norvegicus [3]) was 4.27 and the inhibition in vivo at 1 mg/kg (Rattus norvegicus [4]) was 57%. It also gave a x fold (Rattus norvegicus [7]) of 1.99.

In the case of Cl.O=C(O)c1cccc2c1CCCC2CCn1ccnc1 (stereo unspecified), the inhibition in vivo at 1 mg/kg (Rattus norvegicus [1]) is reported as 76%, the IC50 (Rattus norvegicus [2]) is reported as 5.4 µM and the x fold (Rattus norvegicus [3]) is reported as 5.88. It also gave an inhibition in vivo at 1 mg/kg (Rattus norvegicus [4]) of 93%, an inhibition in vivo at 0.1 mg/kg (Rattus norvegicus [5]) of 79% and an inhibition in vivo at 1 mg/kg (Rattus norvegicus [6]) of 93%. The x fold (Rattus norvegicus [7]) was 3.02, the inhibition in vivo at 0.1 mg/kg (Rattus norvegicus [9]) was 64% and the inhibition in vivo at 0.1 mg/kg (Rattus norvegicus [8]) was 74%.

O=C([O-])c1ccc2c(c1)CCC(Cc1cncs1)C2.[Na+] (stereo unspecified) was tested, and the inhibition in vivo at 1 mg/kg (Rattus norvegicus [1]) was 78%, the IC50 (Rattus norvegicus [2]) was 0.14 µM and the x fold (Rattus norvegicus [3]) was 5.26. The inhibition in vivo at 1 mg/kg (Rattus norvegicus [4]) was 93%, the inhibition in vivo at 0.1 mg/kg (Rattus norvegicus [5]) was 90% and the inhibition in vivo at 1 mg/kg (Rattus norvegicus [6]) was 88%. It also gave a x fold (Rattus norvegicus [7]) of 2.55, an inhibition in vivo at 0.1 mg/kg (Rattus norvegicus [9]) of 75% and an inhibition in vivo at 0.1 mg/kg (Rattus norvegicus [8]) of 87%.

Cl.O=C(O)C1CCc2cc(Cn3ccnc3)ccc2C1 (stereo unspecified) showed an inhibition in vivo at 1 mg/kg (Rattus norvegicus [1]) of 49%, an IC50 (Rattus norvegicus [2]) of 1.4 µM and a x fold (Rattus norvegicus [3]) of 4.79. The inhibition in vivo at 1 mg/kg (Rattus norvegicus [4]) was 88%, the inhibition in vivo at 1 mg/kg (Rattus norvegicus [6]) was 69% and the x fold (Rattus norvegicus [7]) was 2.22.

For O=C(O)/C=C/c1ccc(Cc2cncs2)cc1, the IC50 (Rattus norvegicus [2]) was 1.5 µM and the inhibition in vivo at 1 mg/kg (Rattus norvegicus [4]) was 39%.

With O=C(O)c1cccc2c1CCC2CCn1ccnc1 (stereo unspecified) the IC50 (Rattus norvegicus [2]) was 0.86 µM and the inhibition in vivo at 1 mg/kg (Rattus norvegicus [4]) was 97%.

With Cl.O=C(O)c1ccc2c(c1)CCC(Cn1ccnc1)C2 (stereo unspecified) the inhibition in vivo at 1 mg/kg (Rattus norvegicus [1]) was 88%, the inhibition in vivo at 0.1 mg/kg (Rattus norvegicus [10]) was 85% and the IC50 (Rattus norvegicus [2]) was 1.1 µM. For the same molecule, the x fold (Rattus norvegicus [3]) was 5.9, the inhibition in vivo at 1 mg/kg (Rattus norvegicus [4]) was 98% and the inhibition in vivo at 0.1 mg/kg (Rattus norvegicus [5]) was 95%. It also gave an inhibition in vivo at 1 mg/kg (Rattus norvegicus [6]) of 93%, a x fold (Rattus norvegicus [7]) of 2.91 and an inhibition in vivo at 0.1 mg/kg (Rattus norvegicus [9]) of 88%. The inhibition in vivo at 0.1 mg/kg (Rattus norvegicus [8]) was 93% and the inhibition in vivo at 0.1 mg/kg (Rattus norvegicus [11]) was 76%.

O=C(O)CCCC/C=C(\c1ccccc1)c1cccnc1 [(E)-ISBOGREL] was tested, and the inhibition in vivo at 0.1 mg/kg (Rattus norvegicus [10]) was 75%, the IC50 (Rattus norvegicus [2]) was 0.25 µM and the inhibition in vivo at 1 mg/kg (Rattus norvegicus [4]) was 96%. The inhibition in vivo at 0.1 mg/kg (Rattus norvegicus [12]) was 40% and the inhibition in vivo at 1 mg/kg (Rattus norvegicus [13]) was 80%.

O=C([O-])c1ccc2c(c1)CC(Cc1cncs1)C2.[Na+] (stereo unspecified) gave an inhibition in vivo at 1 mg/kg (Rattus norvegicus [1]) of 52%, an IC50 (Rattus norvegicus [2]) of 0.4 µM and a x fold (Rattus norvegicus [3]) of 9.55. The inhibition in vivo at 1 mg/kg (Rattus norvegicus [4]) was 94%, the inhibition in vivo at 0.1 mg/kg (Rattus norvegicus [5]) was 77% and the inhibition in vivo at 1 mg/kg (Rattus norvegicus [6]) was 87%. For the same molecule, the x fold (Rattus norvegicus [7]) was 3.52, the inhibition in vivo at 0.1 mg/kg (Rattus norvegicus [9]) was 26% and the inhibition in vivo at 0.1 mg/kg (Rattus norvegicus [8]) was 62%.

Cl.O=C(O)c1ccc2c(c1)CC(Cn1ccnc1)C2 (stereo unspecified) showed an inhibition in vivo at 1 mg/kg (Rattus norvegicus [1]) of 74%, an IC50 (Rattus norvegicus [2]) of 6.6 µM and a x fold (Rattus norvegicus [3]) of 6.93. It also gave an inhibition in vivo at 1 mg/kg (Rattus norvegicus [4]) of 95%, an inhibition in vivo at 0.1 mg/kg (Rattus norvegicus [5]) of 73% and an inhibition in vivo at 1 mg/kg (Rattus norvegicus [6]) of 90%. The x fold (Rattus norvegicus [7]) was 3.57, the inhibition in vivo at 0.1 mg/kg (Rattus norvegicus [9]) was 51% and the inhibition in vivo at 0.1 mg/kg (Rattus norvegicus [8]) was 60%.
